Data set [1] concerns Plasmodium falciparum. Nature of the data set: Antimalarial activity against chloroquine-sensitive Plasmodium falciparum 3D7 infected in human erythrocytes assessed as inhibition of [3H]hypoxanthine incorporation after 48 hrs by beta liquid scintillation counting method. It counts as functional, organism-based. An outline of the steps:
(§1)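 Hydrochloride salts, from DMSO/water stocks (final DMSO <0.05%), added in triplicate to parasites cultured in RPMI 1640 HEPES with L-glutamine, gentamicin, hypoxanthine and 10% pooled human plasma at 37 °C under 3–9% oxygen. Radiolabel was added, then 48 h incubation, freeze-thaw, filtermat harvest and scintillation counting. Uninfected and infected drug-free controls were included. IC50 came from nonlinear regression of log-dose–response curves, with at least 3 separate runs.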

A short description of data set [2]: Selectivity index, ratio of IC50 for mouse 3T3 cells to IC50 for chloroquine-resistant Plasmodium falciparum W2mef. The conditions noted are these: read-out: Ratio IC50. It counts as toxicity, cell-based, NIH3T3. In short, it runs like this:
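The ratio uses the W2mef antiplasmodial IC50 and the IC50 in 3T3 mouse embryonic fibroblasts. Cells were seeded 24 h earlier at 7500/well on 1% gelatine, 37 °C, 5% CO2. Serial dilutions were added in quadruplicate with a vehicle control for 48 h. MTT (1 mg/mL, 60 min, 37 °C) was solubilised in DMSO and read at 595 nm. IC50 came from nonlinear regression after DMSO correction, with at least 3 runs.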

In data set [3] the test system is Plasmodium falciparum. Nature of the data set: Antimalarial activity against chloroquine-resistant Plasmodium falciparum W2mef infected in human erythrocytes assessed as inhibition of [3H]hypoxanthine incorporation after 48 hrs by beta liquid scintillation counting method. It counts as functional, organism-based. In short, it runs like this:
as §1

The subject of another data set is NIH3T3. Nature of the data set: Cytotoxicity against mouse 3T3 cells after 48 hrs by MTT assay. In kind it is cell-based. The conditions noted are these: NIH3T3, 48 h. In short, it runs like this: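 Cells seeded at 7500 per well on 1% gelatine-coated plates 24 h before testing (37 °C, 5% CO2, humidified). Test agents given as hydrochloride salts in DMSO/water stocks, diluted in RPMI, serially diluted, added in quadruplicate, with vehicle and drug-free controls. After 48 h, MTT (1 mg/mL in RPMI) for 60 min, DMSO solubilisation, absorbance 595 nm. At least three separate runs; IC50 by non-linear regression after DMSO correction.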

For data set [4], the system named is Plasmodium falciparum. Nature of the data set: Antimalarial activity against Plasmodium falciparum K1. In kind it is functional, organism-based.

Structures can show the parent of a compound that is named as a salt.

As a reminder, the IC50 is the concentration that gives 50% inhibition. `Cc1cc2nc3c4ccccc4n(C)cc-3c2cc1Br`: the results for the IC50 with Plasmodium falciparum [1], in the data set with Plasmodium falciparum [3] and in the data set with NIH3T3 were 62 nM, 131 nM and 2500 nM, respectively. Further, the selectivity ratio in data set [2] was 19.

As to `Cc1ccc2c3cn(C)c4ccccc4c-3nc2c1`, the IC50 in the data set with Plasmodium falciparum [1] was 448 nM; in the data set with Plasmodium falciparum [3], 760 nM; in the data set with NIH3T3, 2070 nM. In data set [2], the selectivity ratio came out at 2.7.

As for `CCN(CC)CCCC(C)Nc1ccnc2cc(Cl)ccc12` (centres undefined) [CHLOROQUINE], the IC50 in the data set with NIH3T3 came out at 72000 nM.

Consider `Cn1cc2c3cc(Cl)ccc3nc-2c2ccccc21`, for which the IC50 in the data set with Plasmodium falciparum [1] was determined as 117 nM; in the data set with Plasmodium falciparum [3], 218 nM; in the data set with NIH3T3, 2100 nM. Also, the selectivity ratio in data set [2] worked out at 9.6.

With `Cn1cc2c3cc(Br)ccc3nc-2c2cc(Cl)ccc21`, the IC50 in the data set with Plasmodium falciparum [1] is 57 nM; in the data set on Plasmodium falciparum [3], 85 nM; in the data set with NIH3T3, 9000 nM. Besides, the selectivity ratio in data set [2] is 106.

`Cn1c2c3cc(Br)ccc3nc-2cc2cc(Br)ccc21`: in the data set on Plasmodium falciparum [4], the IC50 was 49 nM.

With `Cn1cc2c3cc(Br)ccc3nc-2c2ccc(Cl)cc21`, the IC50 with Plasmodium falciparum [1] stood at 50 nM; in the data set with Plasmodium falciparum [3], 100 nM; with NIH3T3, 2640 nM. Also, in data set [2], the selectivity ratio was found to be 26.

For `Cn1cc2c3ccccc3nc-2c2ccc(Cl)cc21`, the results for the IC50 with Plasmodium falciparum [1], with Plasmodium falciparum [3] and with NIH3T3 were 130 nM, 316 nM and 2260 nM, respectively. In data set [2], the selectivity ratio stood at 7.3.

Turning to `Cn1cc2c3cc(Br)ccc3nc-2c2ccccc21`, the results for the IC50 with Plasmodium falciparum [1], in the data set on Plasmodium falciparum [3] and in the data set with NIH3T3 were 85 nM, 184 nM and 1970 nM, respectively. For the same compound, the selectivity ratio in data set [2] was 11.

As for `CCCCN(CCCC)CC(O)c1cc(Cl)cc2c1-c1ccc(Cl)cc1/C2=C/c1ccc(Cl)cc1` (centres undefined) [LUMEFANTRINE], the IC50 in the data set on Plasmodium falciparum [3] amounted to 56 nM.

For the compound `Cn1cc2c3ccccc3nc-2c2ccccc21` [ISOCRYPTOLEPINE HYDROCHLORIDE], the values for the IC50 in the data set on Plasmodium falciparum [1], in the data set with Plasmodium falciparum [3] and in the data set on NIH3T3 were 665 nM, 1180 nM and 2190 nM, respectively. In addition, the selectivity ratio in data set [2] turned out to be 1.9.

Consider `Cn1cc2c3cc(Br)ccc3nc-2c2cc(Br)ccc21`, for which the IC50 in the data set on Plasmodium falciparum [1] amounted to 127 nM; with Plasmodium falciparum [3], 112 nM; in the data set on NIH3T3, 2580 nM. Further, the selectivity ratio in data set [2] came out at 23.

The values are drawn from ChEMBL document CHEMBL1926596, “Synthesis and antimalarial evaluation of novel isocryptolepine derivatives” (Bioorg Med Chem, 2011).
